According to ChEMBL document CHEMBL1955830, “Substituted azaquinazolinones as modulators of GHSr-1a for the treatment of type II diabetes and obesity” (Bioorg Med Chem Lett, 2012):

Legend:
[1] = target: Growth hormone secretagogue receptor type 1 (Homo sapiens, UniProt Q92847); experiment: Displacement of [125I]-Ghrelin from human GHSR membranes overexpressing GSH-R1a by scintillation counting
How it was run: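 Binding affinity (Ki) at GHS-R1a was measured by 125I-ghrelin displacement using commercial human GHS-R1a membranes.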

[2] = Antagonist activity at mouse GSH-R1a receptor expressed in HEK293 cells assessed as inhibition of ghrelin-induced calcium mobilization after 5 mins by FLIPR assay; assay type: functional, cell-based; conditions: HEK293, 5 min
How it was run: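 Functional antagonism was measured as IC50 in a FLIPR Ca2+ mobilisation assay.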

[3] = target: Voltage-gated inwardly rectifying potassium channel KCNH2 (Homo sapiens, UniProt Q12809); experiment: Inhibition of human Erg by patch clamp assay; conditions: for pIC50: human
[4] = Volume of distribution at steady state in Sprague-Dawley rat at 1 mg/kg, iv; assay type: ADME, organism-based; design: dose 1 mg/kg, route intravenous; conditions: in vivo, read-out: Vdss
How it was run: (§1)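 Male Sprague-Dawley rats were dosed with compound formulated in 20% trappsol in water for injection as the vehicle.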

[5] = AUC in Sprague-Dawley rat at 1 mg/kg, iv; assay type: ADME, organism-based; design: dose 1 mg/kg, route intravenous; conditions: plasma; how it was run: as §1
[6] = Oral bioavailability in Sprague-Dawley rat at 1 mg/kg; assay type: ADME, organism-based; conditions: in vivo, 3 mg/kg, in the assay text read “3 mg/kg” for “1 mg/kg”; how it was run: as §1
[7] = AUC in Sprague-Dawley rat at 3 mg/kg, po; assay type: ADME, organism-based; design: dose 3 mg/kg, route oral; conditions: plasma; how it was run: as §1
[8] = Half life in Sprague-Dawley rat at 1 mg/kg, iv; assay type: ADME, organism-based; design: dose 1 mg/kg, route intravenous; conditions: in vivo; how it was run: as §1
Rattus norvegicus = experiment: Clearance in Sprague-Dawley rat at 1 mg/kg, iv; assay type: ADME, organism-based; design: dose 1 mg/kg, route intravenous; conditions: in vivo; how it was run: as §1
[9] = target: T1, Muscarinic acetylcholine receptor M1 (Homo sapiens) (UniProt P11229); experiment: Inhibition of muscarinic M1 receptor at 10 uM
T1 sequence (whole entry): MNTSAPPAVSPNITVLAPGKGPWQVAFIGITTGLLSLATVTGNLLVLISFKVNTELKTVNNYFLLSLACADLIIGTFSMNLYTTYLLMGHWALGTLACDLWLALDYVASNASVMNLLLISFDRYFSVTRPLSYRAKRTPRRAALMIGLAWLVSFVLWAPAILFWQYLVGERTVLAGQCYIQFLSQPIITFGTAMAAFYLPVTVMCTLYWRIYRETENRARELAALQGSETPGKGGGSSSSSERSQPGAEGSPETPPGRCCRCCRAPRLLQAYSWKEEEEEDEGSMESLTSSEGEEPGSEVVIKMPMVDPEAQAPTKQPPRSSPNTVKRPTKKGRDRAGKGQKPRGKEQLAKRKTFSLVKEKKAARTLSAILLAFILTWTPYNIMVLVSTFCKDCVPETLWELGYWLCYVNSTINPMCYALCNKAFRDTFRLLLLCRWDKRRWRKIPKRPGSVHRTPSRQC

[10] = target: 5-hydroxytryptamine receptor 2B (Homo sapiens) (UniProt P41595); experiment: Inhibition of 5-HT2B at 10 uM
[11] = target: T2, Muscarinic acetylcholine receptor M2 (Homo sapiens) (UniProt P08172); experiment: Inhibition of muscarinic M2 receptor at 10 uM
T2 sequence (whole entry): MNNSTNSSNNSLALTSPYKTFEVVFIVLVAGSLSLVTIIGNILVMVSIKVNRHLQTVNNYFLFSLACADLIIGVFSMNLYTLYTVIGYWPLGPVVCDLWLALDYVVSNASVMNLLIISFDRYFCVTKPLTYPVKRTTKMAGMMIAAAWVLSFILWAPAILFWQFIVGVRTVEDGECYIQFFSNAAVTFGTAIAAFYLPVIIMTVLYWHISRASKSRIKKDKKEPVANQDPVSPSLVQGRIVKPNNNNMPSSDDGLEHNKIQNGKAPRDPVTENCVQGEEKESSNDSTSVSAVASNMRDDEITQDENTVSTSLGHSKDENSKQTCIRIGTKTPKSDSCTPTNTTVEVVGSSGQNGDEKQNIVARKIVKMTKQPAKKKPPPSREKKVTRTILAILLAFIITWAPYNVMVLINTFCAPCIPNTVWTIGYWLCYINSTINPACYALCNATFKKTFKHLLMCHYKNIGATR

hERG (KCNH2) = hERG (KCNH2) (Homo sapiens, UniProt Q12809); experiment: in vitro
Sequence of hERG (KCNH2) (Q12809 whole entry): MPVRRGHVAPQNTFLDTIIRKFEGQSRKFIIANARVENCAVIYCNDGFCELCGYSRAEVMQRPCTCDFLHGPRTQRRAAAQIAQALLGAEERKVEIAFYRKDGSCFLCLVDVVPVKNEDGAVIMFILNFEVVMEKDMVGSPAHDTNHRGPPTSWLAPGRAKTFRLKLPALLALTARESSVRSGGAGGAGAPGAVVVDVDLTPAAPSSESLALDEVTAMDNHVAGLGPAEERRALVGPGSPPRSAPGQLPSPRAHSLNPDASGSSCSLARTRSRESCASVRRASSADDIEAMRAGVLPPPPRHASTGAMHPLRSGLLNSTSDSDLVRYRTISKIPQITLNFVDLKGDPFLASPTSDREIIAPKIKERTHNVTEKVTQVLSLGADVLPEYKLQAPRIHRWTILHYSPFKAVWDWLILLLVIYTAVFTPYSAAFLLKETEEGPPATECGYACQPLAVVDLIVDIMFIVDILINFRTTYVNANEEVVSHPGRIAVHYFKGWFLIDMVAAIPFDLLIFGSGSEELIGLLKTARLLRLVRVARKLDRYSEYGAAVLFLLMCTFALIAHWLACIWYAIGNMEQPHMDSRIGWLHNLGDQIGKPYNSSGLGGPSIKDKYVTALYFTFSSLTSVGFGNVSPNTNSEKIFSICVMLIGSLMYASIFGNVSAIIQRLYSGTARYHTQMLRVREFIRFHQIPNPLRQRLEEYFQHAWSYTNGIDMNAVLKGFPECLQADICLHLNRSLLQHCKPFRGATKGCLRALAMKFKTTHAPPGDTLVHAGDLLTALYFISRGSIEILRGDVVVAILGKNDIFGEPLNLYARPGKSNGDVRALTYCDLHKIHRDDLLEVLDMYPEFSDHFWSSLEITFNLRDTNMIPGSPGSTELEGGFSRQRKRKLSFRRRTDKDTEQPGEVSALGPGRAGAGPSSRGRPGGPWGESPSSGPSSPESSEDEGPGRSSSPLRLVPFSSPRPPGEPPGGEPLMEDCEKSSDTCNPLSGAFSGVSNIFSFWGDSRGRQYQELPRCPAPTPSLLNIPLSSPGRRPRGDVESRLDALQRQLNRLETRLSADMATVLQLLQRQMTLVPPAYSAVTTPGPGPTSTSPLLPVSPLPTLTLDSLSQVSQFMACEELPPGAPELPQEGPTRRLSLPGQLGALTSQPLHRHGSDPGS

Sequence of Growth hormone secretagogue receptor type 1 (Q92847 whole entry): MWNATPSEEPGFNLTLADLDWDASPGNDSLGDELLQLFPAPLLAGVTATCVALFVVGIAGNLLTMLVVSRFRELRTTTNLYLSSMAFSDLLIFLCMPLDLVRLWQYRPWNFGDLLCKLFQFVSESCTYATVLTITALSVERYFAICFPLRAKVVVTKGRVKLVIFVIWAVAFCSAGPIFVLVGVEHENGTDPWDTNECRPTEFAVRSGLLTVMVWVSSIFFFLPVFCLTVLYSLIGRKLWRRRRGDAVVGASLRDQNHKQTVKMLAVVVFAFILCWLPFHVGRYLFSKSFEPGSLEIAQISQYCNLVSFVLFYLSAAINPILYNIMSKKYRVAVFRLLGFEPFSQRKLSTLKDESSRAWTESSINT
Sequence of Voltage-gated inwardly rectifying potassium channel KCNH2 (Q12809 whole entry): as the sequence (Q12809 whole entry) above
Sequence of 5-hydroxytryptamine receptor 2B (Homo sapiens) (P41595 whole entry): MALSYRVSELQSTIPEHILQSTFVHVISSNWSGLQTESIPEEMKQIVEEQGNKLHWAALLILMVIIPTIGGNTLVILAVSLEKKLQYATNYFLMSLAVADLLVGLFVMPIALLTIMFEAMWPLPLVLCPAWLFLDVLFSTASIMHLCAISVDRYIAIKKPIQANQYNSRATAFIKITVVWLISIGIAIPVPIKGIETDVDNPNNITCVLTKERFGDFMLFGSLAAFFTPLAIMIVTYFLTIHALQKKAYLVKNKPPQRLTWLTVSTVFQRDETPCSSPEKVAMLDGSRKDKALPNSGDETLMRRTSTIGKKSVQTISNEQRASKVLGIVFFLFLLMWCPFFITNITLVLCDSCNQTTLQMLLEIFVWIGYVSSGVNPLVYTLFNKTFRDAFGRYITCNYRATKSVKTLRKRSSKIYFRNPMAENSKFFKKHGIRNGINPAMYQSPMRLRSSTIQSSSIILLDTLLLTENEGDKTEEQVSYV

| SMILES | Ki [1] | IC50 [2] | other results |
| --- | --- | --- | --- |
| Cc1nc2ccc(Oc3ccc(-c4ccccc4)cc3)nc2c(=O)n1C[C@H]1CCCN(C(C)C)C1 | 0.4 nM | 37.7 nM |  |
| Cc1nc2cnc(Oc3ccc(F)c4cccnc34)cc2c(=O)n1C[C@H]1CCCN(C(C)C)C1 | 6.6 nM | 1440 nM | IC50 [3]: 9400 nM |
| Cc1nc2ncc(Oc3ccc4ncsc4c3)nc2c(=O)n1C[C@H]1CCCN(C(C)C)C1 | 0.26 nM | 5.7 nM |  |
| COc1ccc(Cn2c(CCc3c[nH]c4ccccc34)nnc2[C@@H](Cc2c[nH]c3ccccc23)NC(=O)[C@@H]2CCCN2)c(OC)c1 |  | 5.6 nM |  |
| Cc1nc2ccc(Oc3ccc(F)c4cccnc34)nc2c(=O)n1C[C@H]1CCCN(C(C)C)C1 | 2.6 nM | 131 nM | IC50 [3]: 130 nM |
| Cc1nc2ccc(Oc3ccc(F)cc3)nc2c(=O)n1C[C@H]1CCCN(C(C)C)C1 | 2 nM | 185 nM | Vd [4]: 11.9 L/kg; AUC [5]: 523 ng·h/mL; bioavailability [6]: 60%; AUC [7]: 941 ng·h/mL; half-life [8]: 7.16 h; clearance (Rattus norvegicus): 32 mL/min/kg |
| Cc1nc2ccc(Oc3ccc4ncsc4c3)nc2c(=O)n1C[C@H]1CCCN(C(C)C)C1 | 0.01 nM | 2.7 nM |  |
| Cc1nc2ncc(Oc3ccc(Cl)cc3F)nc2c(=O)n1C[C@H]1CCCN(C(C)C)C1 | 0.6 nM | 102 nM |  |
| Cc1nc2ccc(Oc3ccc(F)cc3)cc2c(=O)n1C[C@H]1CCCN(C(C)C)C1 | 1 nM | 141 nM | inhibition [9]: > 50%; inhibition [10]: > 50%; inhibition [11]: > 50% |
| Cc1nc2cnc(Oc3cccc4cccnc34)cc2c(=O)n1C[C@H]1CCCN(C(C)C)C1 |  |  | IC50 [3]: 25100 nM; pIC50 [3]: 4.6 |
| Cc1nc2cnc(Oc3ccc4c(c3)ncn4C)cc2c(=O)n1C[C@H]1CCCN(C(C)C)C1 | 0.5 nM | 137 nM |  |
| Nc1nc(N)c(-c2ccc(NC(=O)C3CC3)cc2)c(COCc2ccccc2)n1 |  | 188 nM |  |
| Cc1nc2cnc(Oc3ccc(Cl)cc3F)cc2c(=O)n1C[C@H]1CCCN(C(C)C)C1 | 0.2 nM | 146 nM | IC50 [3]: 130 nM; pIC50 [3]: 6.89; selectivity ratio (hERG (KCNH2)): 10 |
| Cc1nc2ncc(Oc3ccc4c(c3)OCO4)nc2c(=O)n1C[C@H]1CCCN(C(C)C)C1 | 1.5 nM | 16.5 nM |  |
| Cc1nc2ncc(Oc3ccc(Br)cc3F)cc2c(=O)n1C[C@H]1CCCN(C(C)C)C1 | 0.16 nM | 26 nM | IC50 [3]: 1300 nM |
| Cc1nc2ncc(Oc3ccc(F)cc3)cc2c(=O)n1C[C@H]1CCCN(C(C)C)C1 | 6.7 nM | 357 nM |  |
| Cc1nc2ncc(Oc3ccc(Br)cc3F)nc2c(=O)n1C[C@H]1CCCN(C(C)C)C1 | 0.05 nM | 1.17 nM |  |
| Cc1nc2ccc(Oc3ccc4c(c3)OCO4)nc2c(=O)n1C[C@H]1CCCN(C(C)C)C1 | 0.9 nM | 19.2 nM |  |
| Cc1nc2ncc(Oc3ccc(F)cc3)nc2c(=O)n1C[C@H]1CCCN(C(C)C)C1 | 3.1 nM | 587 nM | Vd [4]: 2.87 L/kg; AUC [5]: 1170 ng·h/mL; bioavailability [6]: 33%; AUC [7]: 1170 ng·h/mL; half-life [8]: 3.01 h; clearance (Rattus norvegicus): 13 mL/min/kg |
| Cc1nc2ncc(Oc3ccc(-c4ccccc4)cc3)nc2c(=O)n1C[C@H]1CCCN(C(C)C)C1 | 0.27 nM | 80 nM |  |
| Cc1nc2ccc(Oc3ccc(Br)cc3F)nc2c(=O)n1C[C@H]1CCCN(C(C)C)C1 | 0.01 nM | 2.3 nM |  |
| Cc1nc2ncc(Oc3ccc(F)c4cccnc34)nc2c(=O)n1C[C@H]1CCCN(C(C)C)C1 | 1.9 nM | 142 nM | IC50 [3]: > 33000 nM |
| COc1ccc2cccc(Oc3ccc4nc(C)n(C[C@H]5CCCN(C(C)C)C5)c(=O)c4n3)c2n1 | 3.1 nM | 118 nM |  |
| Cc1nc2ccc(Oc3ccc(Cl)cc3F)nc2c(=O)n1C[C@H]1CCCN(C(C)C)C1 | 0.2 nM | 2 nM | Vd [4]: 6.64 L/kg; AUC [5]: 695 ng·h/mL; bioavailability [6]: 35%; AUC [7]: 736 ng·h/mL; half-life [8]: 4.71 h; clearance (Rattus norvegicus): 24 mL/min/kg |
| Cc1nc2cnc(Oc3ccc4c(c3)OCO4)cc2c(=O)n1C[C@H]1CCCN(C(C)C)C1 | 0.3 nM | 86.5 nM |  |
| Cc1nc2ncc(Oc3ccc4c(c3)ncn4C)nc2c(=O)n1C[C@H]1CCCN(C(C)C)C1 | 5 nM | 51.8 nM |  |
| Cc1nc2cnc(Oc3ccc4ncsc4c3)cc2c(=O)n1C[C@H]1CCCN(C(C)C)C1 | 0.1 nM | 29.2 nM | IC50 [3]: 2400 nM; pIC50 [3]: 5.62 |
| Cc1nc2cnc(Oc3ccc(F)cc3)cc2c(=O)n1C[C@H]1CCCN(C(C)C)C1 | 3.4 nM | 399 nM |  |
| Cc1nc2ncc(Oc3ccc(-c4ccccc4)cc3)cc2c(=O)n1C[C@H]1CCCN(C(C)C)C1 | 1.7 nM | 131 nM |  |
